Pf Dd2 growth: P. falciparum Dd2 growth inhibitors, primary screen, SYBR Green fluorescence, single dose replicates. AID 1159554, 2015. 94,000 compounds, 2.3% hits. activity change, % at 10 µM. 72 h; active compounds read low; in the data active = activity change below about -80%
T cruzi growth: T. cruzi intracellular proliferation inhibitors, primary screen, cell-based, beta-gal Tulahuen parasites, NIH3T3 host, luminescence; inhibition, % at 8.34 µM; T. cruzi beta-gal in NIH3T3, GalScreen luminescence, 90 h; 77,000 compounds, 5.9% hits; AID 624255, 2012;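 active = mean inhibition above about 93%, with at least 55% of replicates each passing it, limit read from the data, passing the limit was not always enough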
KDM4C inh: inhibitors of GASC-1 (KDM4C) histone demethylase, primary screen, biochemical, single concentration HTS; GST-KDM4C 2-372, H3K9me3 peptide, LANCE TR-FRET; inhibition, % at 12.5 µM; Lysine-specific demethylase 4C (Homo sapiens), Q9H3R0; 96,000 compounds, 0.15% hits;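 active = mean replicate inhibition above about 25%, with at least 55% of replicates also reaching it, limit read from the data, passing the limit was not always enough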
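Material: N-terminal GST-fused human GASC-1 (KDM4C) fragment, residues 2-372. Input: 10 nM enzyme. Incubation: enzyme reaction 30 min, then detection 60 min, both room temperature. Doses: one test concentration per compound. Read-out basis: inhibition from TR-FRET ratio decrease. Detection: LANCE TR-FRET, excitation 340 nm, emissions 618 and 671 nm.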
IDH1 mut inh: inhibitors of IDH1 R132H reductase, primary screen, biochemical, plate reader, single point | Isocitrate dehydrogenase [NADP] cytoplasmic (Homo sapiens), O75874 | diaphorase/resazurin fluorescence, 60 min | inhibition, % at 10 µM | 70,000 compounds, 0.18% hits | AID 624101, 2012; in the data active = inhibition above about 34%;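 also: 0% = DMSO and 100% = no enzyme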
Target sequence (O75874 whole entry R132H): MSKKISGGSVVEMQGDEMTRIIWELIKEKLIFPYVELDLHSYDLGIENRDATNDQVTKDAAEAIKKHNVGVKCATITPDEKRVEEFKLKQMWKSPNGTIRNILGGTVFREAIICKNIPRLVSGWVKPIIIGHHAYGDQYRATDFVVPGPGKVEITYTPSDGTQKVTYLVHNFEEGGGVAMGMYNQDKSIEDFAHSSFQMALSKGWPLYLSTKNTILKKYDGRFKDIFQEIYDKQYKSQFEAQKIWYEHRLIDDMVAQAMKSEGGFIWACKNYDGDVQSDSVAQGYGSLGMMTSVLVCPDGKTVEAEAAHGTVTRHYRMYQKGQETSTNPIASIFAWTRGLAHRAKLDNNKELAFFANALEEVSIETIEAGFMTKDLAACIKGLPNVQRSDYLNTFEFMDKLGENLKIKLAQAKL
The depositor's hits bear a star; / = not tested or not shown; ! = not active in a repeat. Most compounds without a hit are left out; they make up all but 5.9% or so of the library.

SMILES	Pf Dd2 growth	T cruzi growth	KDM4C inh	IDH1 mut inh
C[C@@H]1CN([C@@H](C)CO)C(=O)c2cccc(NC(=O)CCCCCC(=O)Nc3ccccc3N)c2O[C@@H]1CN(C)C(=O)Nc1ccc(C(F)(F)F)cc1	-90.5*	/	-2.0	/
Cc1ccc(S(=O)(=O)N(C)C[C@@H]2Oc3ncc(-c4ccncc4)cc3C(=O)N([C@@H](C)CO)C[C@H]2C)cc1	-49.3	99.4	38.8*	2.5
OC[C@@H]1[C@H](c2ccc(Br)cc2)[C@H]2CN(Cc3cncnc3)CCCCN12	35.0	87.6	0.4	/
CCCN(C)C[C@H]1OCCCC[C@@H](C)Oc2ccc(NS(=O)(=O)c3ccc(C)cc3)cc2C(=O)N([C@@H](C)CO)C[C@H]1C	-86.1*	55.3	0.6	/
C[C@@H]1CN([C@@H](C)CO)C(=O)c2c(c3ccccc3n2C)-c2ccccc2CO[C@@H]1CN(C)C(=O)c1cc(Cl)cc(Cl)c1	-87.4*	/	-4.0	/
C[C@H]1CCCCO[C@H](CN(C)Cc2ccc(Cl)c(Cl)c2)[C@@H](C)CN([C@@H](C)CO)C(=O)c2cc(NC(=O)Nc3ccc4c(c3)OCO4)ccc2O1	-56.4	68.3	-1.9	/
C[C@@H]1CN([C@H](C)CO)C(=O)c2cccc(NC(=O)Nc3cccc4ccccc34)c2O[C@@H]1CN(C)C(=O)NC1CCCCC1	-76.6	53.6	-2.4	-4.0
C[C@H]1CN([C@@H](C)CO)C(=O)c2cc(NS(=O)(=O)c3cccs3)ccc2O[C@H]1CN(C)C	5.8	32.4	2.4	3.4
C[C@H](CO)N1C[C@H](C)[C@@H](CN(C)C(=O)NC2CCCCC2)Oc2ncc(/C=C/c3ccccc3)cc2C1=O	-83.7*	/	0.4	0.3
Cc1noc(C)c1NC(=O)N(C)C[C@H]1Oc2ccc(NC(=O)C3CC3)cc2C(=O)N([C@@H](C)CO)C[C@@H]1C	12.5	0.8	0.4	-0.1
Cc1cccc(NC(=O)c2ccccc2NC(=O)COc2ccc([N+](=O)[O-])cc2)c1C	/	/	/	0.0
O=C(O)CCCCCCC(=O)N/N=C/c1ccccc1	/	/	/	-0.2
OC[C@H]1[C@@H](c2ccc(C#Cc3ccccc3)cc2)[C@H]2CN(CC3CCOCC3)CCCCN21	-16.1	93.9	-1.0	/
COc1ccc2c3c([nH]c2c1)[C@H](CO)NCC31CCN(C(=O)Nc2ccc3c(c2)OCO3)CC1	-94.2*	/	-1.9	/
COc1ccc(CN(C)C[C@H]2OCCCC[C@H](C)Oc3ccc(NC(=O)Nc4ccc(F)cc4)cc3C(=O)N([C@H](C)CO)C[C@H]2C)cc1	-81.2*	69.3	-2.5	1.6
C[C@@H]1CN([C@@H](C)CO)C(=O)c2cccc(NC(=O)Nc3ccc(F)cc3)c2O[C@H]1CN(C)Cc1ccc(Cl)c(Cl)c1	-30.6	70.8	-5.3	/
C[C@@H]1CCCCO[C@@H](CN(C)Cc2ccc(Cl)c(Cl)c2)[C@@H](C)CN([C@@H](C)CO)C(=O)c2cc(NC(=O)Nc3ccc4c(c3)OCO4)ccc2O1	-32.4	98.3	-1.9	4.3
CCCNC(=O)N(C)C[C@H]1Oc2ncc(-c3ccncc3)cc2C(=O)N([C@H](C)CO)C[C@@H]1C	23.2	-15.9	6.0	-2.0
COc1ccc(C#Cc2ccc3c(c2)O[C@H](CN(C)C(=O)Nc2cccc(OC)c2)[C@@H](C)CN([C@H](C)CO)S3(=O)=O)cc1	-80.7*	67.9	-6.6	/
C[C@H](CO)N1C[C@H](C)[C@@H](CN(C)C(=O)Nc2ccc(C(F)(F)F)cc2)OCCCC[C@H](C)Oc2ccc(NC(=O)Nc3ccc(F)cc3)cc2C1=O	-38.4	118.9*	-3.4	0.9
O=C(c1ccccn1)N1CC2(C1)[C@H](c1ccccc1)[C@H](CO)N2C(=O)C1CC1	-1.9	/	0.8	/
C[C@H](CO)N1C[C@H](C)[C@H](CN(C)Cc2ccc(Oc3ccccc3)cc2)Oc2ccc(NS(=O)(=O)c3ccc(Cl)cc3)cc2CC1=O	-86.8*	29.4	-1.6	4.6
C[C@@H]1CN([C@@H](C)CO)C(=O)c2cccc(NC(=O)Nc3ccccc3)c2O[C@@H]1CN(C)C(=O)Nc1ccc(F)cc1	-91.3*	45.3	-0.6	1.5
CO[C@H]1CN(C)C(=O)c2cc(NS(=O)(=O)c3ccccc3)ccc2OC[C@@H](C)NC[C@H]1C	16.6	/	-1.3	0.2
CC(C)NC(=O)Nc1ccc2c(c1)C(=O)N([C@@H](C)CO)C[C@H](C)[C@H](CN(C)S(=O)(=O)c1ccc(Cl)cc1)OCCCC[C@@H](C)O2	-83.3*	49.5	-2.3	-3.9
SMILES	Pf Dd2 growth	T cruzi growth	KDM4C inh	IDH1 mut inh
O=C(NCc1ccc(F)cc1)[C@@H]1[C@@H](CO)[C@@H]2Cn3c(cccc3=O)[C@H]1N2Cc1ccncc1	1.1	-6.8	-2.1	/
C[C@@H]1CN([C@H](C)CO)C(=O)Cc2cc(NC(=O)Cc3ccccc3)ccc2O[C@@H]1CN(C)Cc1ccc(C(=O)Nc2ccccc2N)cc1	-84.8*	/	0.2	0.0
C[C@H]1CN([C@@H](C)CO)C(=O)c2c(c3ccccc3n2C)-c2ccccc2CO[C@@H]1CN(C)Cc1cccc(O)c1	-88.5*	/	-1.5	/
C[C@@H]1CN([C@H](C)CO)C(=O)Cc2cc(N(C)C)ccc2O[C@@H]1CN(C)Cc1ccc2c(c1)OCO2	30.1	-17.4	0.9	-0.5
Cc1ccc(-c2ccc([C@H]3[C@@H](CO)N4CCCCN(S(=O)(=O)c5ccccc5C)C[C@@H]34)cc2)cc1	-28.2	91.7	-0.3	/
Fc1ccc(-c2ccc(C3[C@@H]4CN(Cc5ccccc5)C[C@H]3N4)cc2)cc1 (stereo partly drawn)	-81.8*!	/	40.5*!	/
CC(C)(C)[S@](=O)N1Cc2cc(C(=O)NC3CCC3)nc(-c3cccc(Br)c3)c2[C@@H]1CCO	-85.4*	/	-2.0	/
COc1ccc(NC(=O)Nc2ccc3c(c2)C(=O)N([C@H](C)CO)C[C@@H](C)[C@@H](CN(C)S(=O)(=O)c2ccc(C)cc2)OCCCC[C@H](C)O3)cc1	-75.1	-79.5	1.3	/
CN(C)C(=O)c1cccc(-c2ccc([C@@H]3[C@@H](C#N)N(C(=O)C4CCC4)[C@@H]3CO)cc2)c1	30.8	89.1	-3.0	/
COc1cccc(NC(=O)N2[C@@H](CO)[C@@H](c3ccccc3)[C@@H]2CNC(C)C)c1	-89.3*	74.5	2.5	/
Cc1ccc(S(=O)(=O)N(C)C[C@@H]2OCCCC[C@H](C)Oc3ccc(NC(=O)Nc4ccccc4)cc3C(=O)N([C@@H](C)CO)C[C@H]2C)cc1	-91.6*	66.2	0.1	/
C[C@@H]1CCCCO[C@H](CN(C)C(=O)Nc2ccccc2)[C@@H](C)CN([C@H](C)CO)C(=O)c2cc(NC(=O)C3CCCCC3)ccc2O1	-10.5	55.9	0.2	0.3
C[C@@H]1CN([C@H](C)CO)S(=O)(=O)c2ccc(C#Cc3ccccc3F)cc2O[C@@H]1CN(C)C(=O)Cc1ccncc1	-59.7	/	-1.8	1.1
O=C(c1cccc(F)c1)N1C[C@H]2[C@@H](c3ccccc31)[C@H](CO)N2C(=O)c1cccc(F)c1	-67.8	-3.7	-5.4	/
C[C@H](CO)N1C[C@H](C)[C@@H](CN(C)C)Oc2cc(-c3cccc(C#N)c3)ccc2S1(=O)=O	-10.9	52.6	1.1	0.4
CN(C)CC(=O)N1[C@@H](CO)[C@@H](c2ccccc2)C12CN(CCC(F)(F)F)C2	-1.4	/	-0.2	/
